Test results as given in ChEMBL document CHEMBL1138681, “Identification of structurally diverse growth hormone secretagogue agonists by virtual screening and structure-activity relationship analysis of 2-formylaminoacetamide derivatives” (J Med Chem, 2004).
The source made the active and inactive calls. The calls are words filed in the database; no cut-off is given here.

Columns and labels:
[1] = biological target: T1, Growth hormone secretagogue receptor type 1 (Homo sapiens, UniProt Q92847); assay: Tested for growth hormone secretagogue activity in A93 cell line using a calcium flux assay at 10 uM (Relative to compound T1); NA means not active; format: functional, cell-based
[2] = biological target: T1, Growth hormone secretagogue receptor type 1; assay: Tested for growth hormone secretagogue activity in A93 cell line using a calcium flux assay at 10 uM (Relative to compound T1); format: functional, cell-based
[3] = biological target: T1, Growth hormone secretagogue receptor type 1; assay: Binding affinity for human growth hormone secretagogue receptor was determined using [125I]ghrelin
In short: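 Competition binding with (125I)ghrelin (human) at the GHS receptor, run by a contract laboratory following published methods. Ki values were derived from binding curves.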

[4] = biological target: T1, Growth hormone secretagogue receptor type 1; assay: Binding affinity for human growth hormone secretagogue receptor using [125I]ghrelin; NA means not active
In short: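 Radioligand displacement with (125I)ghrelin (human) at GHS receptor, run by a contract lab following published methods; Ki values reported; binding curves in supplement.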

T1 sequence (Q92847 whole entry): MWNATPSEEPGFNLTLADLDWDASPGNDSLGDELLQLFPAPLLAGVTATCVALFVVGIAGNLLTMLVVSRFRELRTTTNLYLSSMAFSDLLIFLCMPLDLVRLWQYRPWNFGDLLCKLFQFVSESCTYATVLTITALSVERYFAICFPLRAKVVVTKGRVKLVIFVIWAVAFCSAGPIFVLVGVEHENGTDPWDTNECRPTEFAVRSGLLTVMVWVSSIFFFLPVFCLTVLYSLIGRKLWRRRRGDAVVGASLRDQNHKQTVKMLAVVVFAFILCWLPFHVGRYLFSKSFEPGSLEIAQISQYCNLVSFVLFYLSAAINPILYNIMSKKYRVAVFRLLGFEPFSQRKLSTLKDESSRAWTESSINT

Structure (SMILES) | Activity [1] | Activity [2] | Ki [3] | also measured
CCN(CC)CCCN(C(=O)c1ccc(-c2ccccc2)[nH]1)C(C(=O)NC1CCCCC1)c1ccc(OC)c(OC)c1 (stereo unspecified) | – | 0.32 | 2630 nM | –
O=C(NC1CCCCC1)C(c1ccc(F)cc1)N(CCCN1CCOCC1)C(=O)c1ccc(-c2ccccc2)[nH]1 (stereo unspecified) | – | – | – | Ki [4]: Not Active
CCN(CC)CCCN(C(=O)Cn1nnc(-c2ccc(OC)c(OC)c2)n1)C(C(=O)NC1CCCCC1)c1ccc(F)cc1 (stereo unspecified) | inactive | – | – | –
CCN(CC)CCN1C(=O)[C@@](O)(c2ccccc2Cl)c2c1cc(C(N)=O)cc2C(F)(F)F | – | – | – | IC50 [3]: 1.2 nM
CCN(CC)CCCN(C(=O)c1ccc(-c2ccccc2)[nH]1)C(C(=O)NC1CCCCC1)c1ccco1 (stereo unspecified) | inactive | – | – | –
CCN(CC)CCCN(C(=O)c1ccc(-c2ccccc2)[nH]1)C(C)C(=O)NC1CCCCC1 (stereo unspecified) | – | 0.96 | 1920 nM | –
CCN(CC)CCCN(C(=O)c1ccc(-c2ccccc2)[nH]1)C(C(=O)NCc1ccc(F)cc1)c1ccc(F)cc1 (stereo unspecified) | – | 0.45 | 1150 nM | –
CCCC(C(=O)NC1CCCCC1)N(CCCN(CC)CC)C(=O)c1ccc(-c2ccccc2)[nH]1 (stereo unspecified) | – | 1.37 | 870 nM | –
CCCCC(C(=O)NC1CCCCC1)N(CCCN(CC)CC)C(=O)c1ccc(-c2ccccc2)[nH]1 (stereo unspecified) | – | 1.6 | 280 nM | –
Cc1ccc(CC(C(=O)NC2CCCCC2)N(C(=O)c2ccc(-c3ccccc3)[nH]2)C2CCCC2)o1 (stereo unspecified) | inactive | – | – | –
CCC(C(=O)NC1CCCCC1)N(CCCN(CC)CC)C(=O)c1ccc(-c2ccccc2)[nH]1 (stereo unspecified) | – | 1.23 | 220 nM | –
CCN(CC)CCCN(C(=O)c1snc(C(N)=O)c1N)C(C(=O)NC1CCCCC1)c1ccc(F)cc1 (stereo unspecified) | inactive | – | – | –
CCN(CC)CCCN(C(=O)c1ccc(-c2ccccc2)[nH]1)C(C(=O)NC1CCCCC1)c1cccs1 (stereo unspecified) | inactive | – | – | –
CC(C)(C)NC(=O)C(c1ccc(F)cc1)N(CCCN1CCOCC1)C(=O)c1ccc(-c2ccccc2)[nH]1 (stereo unspecified) | – | – | – | Ki [4]: Not Active
CCOC(=O)CN(C(=O)c1ccc(-c2ccccc2)[nH]1)C(C)C(=O)NC1CCCCC1 (stereo unspecified) | inactive | – | – | –
COc1ccc(CN(C(=O)c2ccc(-c3ccccc3)[nH]2)C(C)C(=O)NC2CCCCC2)cc1 (stereo unspecified) | inactive | – | – | –
CCN(CC)CCCN(C(=O)CCN1CCCc2ccccc21)C(C(=O)NC1CCCCC1)c1ccc(F)cc1 (stereo unspecified) | – | 0.31 | 2030 nM | –
CCN(CC)CCN(C(=O)c1ccc(CN2CCCCC2)o1)C(C(=O)NC1CCCCC1)c1ccc(F)cc1 (stereo unspecified) | – | – | – | Ki [4]: Not Active
CCN(CC)CCCN(C(=O)c1ccc(-c2ccccc2)[nH]1)C(C(=O)NC1CCCCC1)c1cc(OC)ccc1OC (stereo unspecified) | inactive | – | – | –
CCN(CC)CCN(C(=O)c1ccc(-c2ccccc2)[nH]1)C(C(=O)NC1CCCCC1)c1c[nH]c2ccccc12 (stereo unspecified) | inactive | – | – | –
CCN(CC)CCCN(C(=O)c1ccc(-c2ccccc2)[nH]1)C(Cc1ccc(C)o1)C(=O)NC1CCCCC1 (stereo unspecified) | – | 0.28 | 1170 nM | –
O=C(NC1CCCC1)C(c1ccncc1)N(C(=O)c1ccc(-c2ccccc2)[nH]1)c1ccccc1 (stereo unspecified) | inactive | – | – | –
Cc1ccc(CC(C(=O)NC2CCCCC2)N(Cc2ccccc2)C(=O)c2ccc(-c3ccccc3)[nH]2)o1 (stereo unspecified) | inactive | – | – | –
CCN(CC)CCCN(C(=O)c1ccc(-c2ccccc2)[nH]1)C(C)C(=O)NC(C)(C)C (stereo unspecified) | – | 0.38 | 1180 nM | –
CCN(CC)CCCN(C(=O)c1ccc(-c2ccccc2)[nH]1)C(C(=O)NC1CCCCC1)c1cc(OC)c(OC)c(OC)c1 (stereo unspecified) | inactive | – | – | –
CCN(CC)CCN(C(=O)c1ccc(CN2CCCCC2)o1)C(C(=O)NC1CCCCC1)c1ccc(N(C)C)cc1 (stereo unspecified) | inactive | – | – | –

Further lines, with some results ahead:

Activity [1] | Activity [2] | Ki [3] | Structure (SMILES) | also measured
inactive | – | – | CCN(CC)CCCN(C(=O)c1ccc(-c2ccccc2)[nH]1)C(C(=O)NC1CCCCC1)c1ccc(C)cc1 (stereo unspecified) | –
inactive | – | – | O=C(NC1CCCCC1)C(c1ccc(F)cc1)N(C(=O)c1ccc(-c2ccccc2)[nH]1)c1ccccc1 (stereo unspecified) | –
– | 1.16 | 910 nM | CCN(CC)CCCN(C(=O)c1ccc(-c2ccccc2)[nH]1)C(C(=O)NC1CCCCC1)c1ccncc1 (stereo unspecified) | –
inactive | – | – | O=C(NC1CCCCC1)C(c1ccc(F)cc1)N(CCCN1CCOCC1)C(=O)c1ccc(CN2CCOCC2)o1 (stereo unspecified) | –
– | 0.24 | 1370 nM | CCN(CC)CCN(C(=O)c1ccc(-c2ccccc2)[nH]1)C(C(=O)NC1CCCCC1)c1ccc(F)cc1 (stereo unspecified) | –
inactive | – | – | O=C(NC1CCCC1)C(c1ccncc1)N(CCCN1CCOCC1)C(=O)c1ccc(-c2ccccc2)[nH]1 (stereo unspecified) | –
inactive | – | – | O=C(NC1CCCCC1)C(c1ccc(F)cc1)N(C(=O)c1ccc(-c2ccccc2)[nH]1)C1CCCCC1 (stereo unspecified) | –
– | 0.52 | 1320 nM | CCN(CC)CCCN(C(=O)c1ccc(-c2ccccc2)[nH]1)C(C(=O)NC1CCCCC1)c1ccc(O)cc1 (stereo unspecified) | –
– | 0.57 | 1290 nM | CCN(CC)CCCN(C(=O)c1ccc(-c2ccccc2)[nH]1)C(C(=O)NC1CCCCC1)c1ccc(F)cc1 (stereo unspecified) | –
inactive | – | – | O=C(NC1CCCCC1)C(c1ccc(F)cc1)N(CCN1CCOCC1)C(=O)c1ccc(-c2ccccc2)[nH]1 (stereo unspecified) | –
inactive | – | – | COc1ccc(CN(C(=O)c2ccc(-c3ccccc3)[nH]2)C(C(=O)NC2CCCCC2)c2ccc(F)cc2)cc1 (stereo unspecified) | –
inactive | – | – | CCOc1ccc(C(C(=O)NC2CCCCC2)N(CCCN(CC)CC)C(=O)c2ccc(-c3ccccc3)[nH]2)cc1 (stereo unspecified) | –
